Data: ChEMBL document CHEMBL1158782, “Cytotoxic germacrane sesquiterpenes from the aerial parts of Santolina insularis” (J Nat Prod, 2005)
pIC50: −log10 of the molar value.

Legend:
[1] = Cytotoxicity against mouse peritoneal macrophages cells after 24 hrs by MTT assay; format: cell-based; settings: Macrophage
Summary of the method: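 Mouse cells harvested 4 days after intraperitoneal 10% thioglycollate, about 70% macrophages. Plated at 1 × 10^5/well and left to adhere for 3 h in DMEM with 10% FBS, 2 mM L-glutamine, 25 mM HEPES, antibiotics and 5 mM sodium pyruvate at 37 °C. Treated 24 h with compounds at 0.1-10 µg/mL. MTT (5 mg/mL) for 3 h, DMSO solubilization, OD490 read.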

Caco-2 = test: Cytotoxicity against human Caco-2 cells after 24 hrs by MTT assay; format: functional, cell-based; settings: Caco-2, 24 h
Summary of the method: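 Caco-2 cells kept in DMEM with 10% FBS, 25 mM HEPES, 100 U/mL penicillin and 100 µg/mL streptomycin at 37 °C under humidified 5% CO2. Seeded at 1 × 10^4/well for 48 h, then exposed to compounds (0.1-10 µg/mL) for 24 h. MTT (5 mg/mL) added for 3 h at 37 °C, formazan dissolved in DMSO, OD490 read. IC50 reported.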

CC(C)[C@@H]1CC[C@]2(C)O[C@H]2[C@H](O)C[C@]2(C)O[C@H]2[C@@H]1O
IC50 [1]: ≥ 10 µg/mL

C=C1C[C@@H](O)[C@H](O)[C@]2(C)CC[C@@H](C(C)C)[C@@H](O)[C@@H]1O2
pIC50 (Caco-2): 5.43
IC50 [1]: ≥ 10 µg/mL

CC(=O)O[C@H]1/C=C(\C)CC[C@@H](C(C)C)[C@@H](O)[C@@H]2O[C@@]2(C)C1
IC50 [1]: ≥ 10 µg/mL

C/C1=C/C[C@@H](C(C)C)[C@@H](O)[C@@H]2O[C@@]2(C)C[C@@H](O)[C@@H]1O
pIC50 (Caco-2): 5.96
IC50 [1]: ≥ 10 µg/mL

C/C1=C\[C@H](O)C[C@]2(C)O[C@H]2[C@H](O)[C@H](C(C)C)CC1
IC50 [1]: ≥ 10 µg/mL

C/C1=C\[C@H](O)C/C(C)=C/[C@H](O)[C@H](C(C)C)CC1
IC50 [1]: ≥ 10 µg/mL

C=C1C[C@@H](O)[C@H](O)/C(C)=C\C[C@@H](C(C)C)[C@@H](O)[C@@H]1O
IC50 [1]: ≥ 10 µg/mL

C=C1CC[C@@H](C(C)C)[C@@H](O)/C=C(\C)[C@H](O)CC1=O
IC50 [1]: ≥ 10 µg/mL

C=C1C[C@@H](O)/C=C(\C)CC[C@@H](C(C)C)[C@@H](O)C1
IC50 [1]: ≥ 10 µg/mL
